Measured values reported in ChEMBL document CHEMBL5058577, “EUbOPEN Chemogenomics Library 2 (Multiplex)” (2022).

System: U2OS
Experiment: Multiplex assay against U2OS
Type: toxicity, cell-based
Settings: human
Outline: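 Hoechst33342, BioTracker Green Microtubule Cytoskeleton Dye, MitoTracker Red and Annexin V Alexa Fluor 680 were added to live cells at seeding, and imaging on a CQ1 microscope at 37°C and 5% CO2 followed compound addition. Gating by CellPathfinder machine learning separated cells into Hoechst high-intensity objects or normal cells, then normal cells into healthy, pyknosed or fragmented nuclei, then pyknosed cells into mitotic or apoptotic. Per cents of healthy-nucleus cells are reported for the tubulin, mitochondrial-mass and membrane-permeability phenotypes.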

[1] = 12 h, 1 µM, compound concentration 1 uM, replicate 1
[2] = 12 h, 1 µM, compound concentration 1 uM, replicate 2
[3] = 12 h, 10 µM, compound concentration 10 uM, replicate 1
[4] = 12 h, 10 µM, compound concentration 10 uM, replicate 2
[5] = 24 h, 1 µM, compound concentration 1 uM, replicate 1
[6] = 24 h, 1 µM, compound concentration 1 uM, replicate 2
[7] = 24 h, 10 µM, compound concentration 10 uM, replicate 1
[8] = 24 h, 10 µM, compound concentration 10 uM, replicate 2
[9] = 48 h, 1 µM, compound concentration 1 uM, replicate 1
[10] = 48 h, 1 µM, compound concentration 1 uM, replicate 2
[11] = 48 h, 10 µM, compound concentration 10 uM, replicate 1
[12] = 48 h, 10 µM, compound concentration 10 uM, replicate 2

COc1cc(C(=O)N(CCCc2ccccc2)Cc2ccc(CC(=O)O)cc2)cc(OC)c1C
Population Apoptotic (%) [1]: 95%
Population Fragmented Nuclei (%) [1]: 29%
Population Healthy Nuclei (%) [1]: 60%
Population Hoechst High Intensity Objects (%) [1]: 4%
Population Membrane Permeable-Phenotype (%) [1]: 7%
Population Mitochondria Different-Phenotype (%) [1]: 4%
Population Mitotic Cells (%) [1]: 4%
Population Normal (%) [1]: 95%
Population Pyknosed Nuclei (%) [1]: 10%
Population Tubulin-Different-Phenotype (%) [1]: 4%
Total Cell Count [1]: 228
Population Apoptotic (%) [2]: 70%
Population Fragmented Nuclei (%) [2]: 23%
Population Healthy Nuclei (%) [2]: 65%
Population Membrane Permeable-Phenotype (%) [2]: 8%
Population Mitochondria Different-Phenotype (%) [2]: 1%
Population Mitotic Cells (%) [2]: 30%
Population Pyknosed Nuclei (%) [2]: 11%
Population Tubulin-Different-Phenotype (%) [2]: 1%
Total Cell Count [2]: 93
Population Apoptotic (%) [3]: 82%
Population Fragmented Nuclei (%) [3]: 22%
Population Healthy Nuclei (%) [3]: 71%
Population Hoechst High Intensity Objects (%) [3]: 0%
Population Membrane Permeable-Phenotype (%) [3]: 5%
Population Mitochondria Different-Phenotype (%) [3]: 0%
Population Mitotic Cells (%) [3]: 17%
Population Normal (%) [3]: 99%
Population Pyknosed Nuclei (%) [3]: 6%
Population Tubulin-Different-Phenotype (%) [3]: 2%
Total Cell Count [3]: 262
Population Apoptotic (%) [4]: 100%
Population Fragmented Nuclei (%) [4]: 15%
Population Healthy Nuclei (%) [4]: 79%
Population Hoechst High Intensity Objects (%) [4]: 1%
Population Membrane Permeable-Phenotype (%) [4]: 2%
Population Mitochondria Different-Phenotype (%) [4]: 3%
Population Mitotic Cells (%) [4]: 0%
Population Normal (%) [4]: 98%
Population Pyknosed Nuclei (%) [4]: 4%
Population Tubulin-Different-Phenotype (%) [4]: 4%
Total Cell Count [4]: 171
Population Apoptotic (%) [5]: 84%
Population Fragmented Nuclei (%) [5]: 29%
Population Healthy Nuclei (%) [5]: 61%
Population Hoechst High Intensity Objects (%) [5]: 2%
Population Membrane Permeable-Phenotype (%) [5]: 7%
Population Mitochondria Different-Phenotype (%) [5]: 6%
Population Mitotic Cells (%) [5]: 15%
Population Normal (%) [5]: 97%
Population Pyknosed Nuclei (%) [5]: 9%
Population Tubulin-Different-Phenotype (%) [5]: 4%
Total Cell Count [5]: 288
Population Apoptotic (%) [6]: 73%
Population Fragmented Nuclei (%) [6]: 22%
Population Healthy Nuclei (%) [6]: 64%
Population Hoechst High Intensity Objects (%) [6]: 4%
Population Membrane Permeable-Phenotype (%) [6]: 2%
Population Mitochondria Different-Phenotype (%) [6]: 2%
Population Mitotic Cells (%) [6]: 26%
Population Normal (%) [6]: 95%
Population Pyknosed Nuclei (%) [6]: 13%
Population Tubulin-Different-Phenotype (%) [6]: 0%
Total Cell Count [6]: 120
Population Apoptotic (%) [7]: 94%
Population Fragmented Nuclei (%) [7]: 18%
Population Healthy Nuclei (%) [7]: 76%
Population Hoechst High Intensity Objects (%) [7]: 0%
Population Membrane Permeable-Phenotype (%) [7]: 7%
Population Mitochondria Different-Phenotype (%) [7]: 2%
Population Mitotic Cells (%) [7]: 5%
Population Normal (%) [7]: 99%
Population Pyknosed Nuclei (%) [7]: 5%
Population Tubulin-Different-Phenotype (%) [7]: 3%
Total Cell Count [7]: 318
Population Apoptotic (%) [8]: 84%
Population Fragmented Nuclei (%) [8]: 12%
Population Healthy Nuclei (%) [8]: 80%
Population Hoechst High Intensity Objects (%) [8]: 2%
Population Mitochondria Different-Phenotype (%) [8]: 5%
Population Mitotic Cells (%) [8]: 15%
Population Normal (%) [8]: 97%
Population Pyknosed Nuclei (%) [8]: 6%
Population Tubulin-Different-Phenotype (%) [8]: 5%
Total Cell Count [8]: 192
Population Apoptotic (%) [9]: 86%
Population Fragmented Nuclei (%) [9]: 23%
Population Healthy Nuclei (%) [9]: 69%
Population Hoechst High Intensity Objects (%) [9]: 3%
Population Membrane Permeable-Phenotype (%) [9]: 5%
Population Mitochondria Different-Phenotype (%) [9]: 2%
Population Mitotic Cells (%) [9]: 13%
Population Normal (%) [9]: 96%
Population Pyknosed Nuclei (%) [9]: 7%
Population Tubulin-Different-Phenotype (%) [9]: 4%
Total Cell Count [9]: 408
Population Apoptotic (%) [10]: 78%
Population Fragmented Nuclei (%) [10]: 22%
Population Healthy Nuclei (%) [10]: 64%
Population Hoechst High Intensity Objects (%) [10]: 6%
Population Membrane Permeable-Phenotype (%) [10]: 7%
Population Mitochondria Different-Phenotype (%) [10]: 5%
Population Mitotic Cells (%) [10]: 21%
Population Normal (%) [10]: 93%
Population Pyknosed Nuclei (%) [10]: 12%
Population Tubulin-Different-Phenotype (%) [10]: 6%
Total Cell Count [10]: 159
Population Apoptotic (%) [11]: 93%
Population Fragmented Nuclei (%) [11]: 18%
Population Healthy Nuclei (%) [11]: 75%
Population Hoechst High Intensity Objects (%) [11]: 1%
Population Membrane Permeable-Phenotype (%) [11]: 4%
Population Mitochondria Different-Phenotype (%) [11]: 2%
Population Mitotic Cells (%) [11]: 6%
Population Normal (%) [11]: 98%
Population Pyknosed Nuclei (%) [11]: 6%
Population Tubulin-Different-Phenotype (%) [11]: 2%
Total Cell Count [11]: 504
Population Apoptotic (%) [12]: 94%
Population Fragmented Nuclei (%) [12]: 15%
Population Healthy Nuclei (%) [12]: 71%
Population Hoechst High Intensity Objects (%) [12]: 3%
Population Membrane Permeable-Phenotype (%) [12]: 8%
Population Mitochondria Different-Phenotype (%) [12]: 1%
Population Mitotic Cells (%) [12]: 5%
Population Normal (%) [12]: 96%
Population Pyknosed Nuclei (%) [12]: 13%
Population Tubulin-Different-Phenotype (%) [12]: 4%
Total Cell Count [12]: 280

COc1ccc2c(c1)C(C(=O)N(Cc1ccc(N(C)C)cc1)c1ccc(C(C)C)cc1)CCC2.Cl (stereo unspecified)
Population Apoptotic (%) [1]: 70%
Population Fragmented Nuclei (%) [1]: 36%
Population Healthy Nuclei (%) [1]: 54%
Population Hoechst High Intensity Objects (%) [1]: 4%
Population Membrane Permeable-Phenotype (%) [1]: 8%
Population Mitochondria Different-Phenotype (%) [1]: 5%
Population Mitotic Cells (%) [1]: 29%
Population Normal (%) [1]: 95%
Population Pyknosed Nuclei (%) [1]: 9%
Population Tubulin-Different-Phenotype (%) [1]: 4%
Total Cell Count [1]: 264
Population Fragmented Nuclei (%) [2]: 17%
Population Healthy Nuclei (%) [2]: 73%
Population Hoechst High Intensity Objects (%) [2]: 3%
Population Membrane Permeable-Phenotype (%) [2]: 9%
Population Mitochondria Different-Phenotype (%) [2]: 3%
Population Mitotic Cells (%) [2]: 30%
Population Normal (%) [2]: 96%
Population Pyknosed Nuclei (%) [2]: 8%
Population Tubulin-Different-Phenotype (%) [2]: 2%
Total Cell Count [2]: 122
Population Apoptotic (%) [3]: 38%
Population Fragmented Nuclei (%) [3]: 27%
Population Healthy Nuclei (%) [3]: 50%
Population Hoechst High Intensity Objects (%) [3]: 4%
Population Membrane Permeable-Phenotype (%) [3]: 73%
Population Mitochondria Different-Phenotype (%) [3]: 55%
Population Mitotic Cells (%) [3]: 61%
Population Normal (%) [3]: 95%
Population Pyknosed Nuclei (%) [3]: 22%
Population Tubulin-Different-Phenotype (%) [3]: 80%
Total Cell Count [3]: 224
Population Apoptotic (%) [4]: 60%
Population Fragmented Nuclei (%) [4]: 16%
Population Healthy Nuclei (%) [4]: 60%
Population Membrane Permeable-Phenotype (%) [4]: 43%
Population Mitochondria Different-Phenotype (%) [4]: 73%
Population Mitotic Cells (%) [4]: 40%
Population Pyknosed Nuclei (%) [4]: 23%
Population Tubulin-Different-Phenotype (%) [4]: 58%
Total Cell Count [4]: 113
Population Apoptotic (%) [5]: 75%
Population Fragmented Nuclei (%) [5]: 27%
Population Healthy Nuclei (%) [5]: 61%
Population Hoechst High Intensity Objects (%) [5]: 4%
Population Membrane Permeable-Phenotype (%) [5]: 5%
Population Mitochondria Different-Phenotype (%) [5]: 4%
Population Mitotic Cells (%) [5]: 24%
Population Normal (%) [5]: 95%
Population Pyknosed Nuclei (%) [5]: 11%
Population Tubulin-Different-Phenotype (%) [5]: 4%
Total Cell Count [5]: 273
Population Apoptotic (%) [6]: 100%
Population Fragmented Nuclei (%) [6]: 18%
Population Healthy Nuclei (%) [6]: 73%
Population Hoechst High Intensity Objects (%) [6]: 2%
Population Mitochondria Different-Phenotype (%) [6]: 1%
Population Mitotic Cells (%) [6]: 0%
Population Normal (%) [6]: 97%
Population Pyknosed Nuclei (%) [6]: 7%
Population Tubulin-Different-Phenotype (%) [6]: 2%
Total Cell Count [6]: 146
Population Apoptotic (%) [7]: 71%
Population Fragmented Nuclei (%) [7]: 25%
Population Healthy Nuclei (%) [7]: 50%
Population Hoechst High Intensity Objects (%) [7]: 2%
Population Membrane Permeable-Phenotype (%) [7]: 54%
Population Mitochondria Different-Phenotype (%) [7]: 42%
Population Mitotic Cells (%) [7]: 28%
Population Normal (%) [7]: 97%
Population Pyknosed Nuclei (%) [7]: 24%
Population Tubulin-Different-Phenotype (%) [7]: 49%
Total Cell Count [7]: 224
Population Apoptotic (%) [8]: 86%
Population Fragmented Nuclei (%) [8]: 20%
Population Healthy Nuclei (%) [8]: 57%
Population Hoechst High Intensity Objects (%) [8]: 9%
Population Membrane Permeable-Phenotype (%) [8]: 45%
Population Mitochondria Different-Phenotype (%) [8]: 53%
Population Mitotic Cells (%) [8]: 13%
Population Normal (%) [8]: 90%
Population Pyknosed Nuclei (%) [8]: 22%
Population Tubulin-Different-Phenotype (%) [8]: 48%
Total Cell Count [8]: 115
Population Apoptotic (%) [9]: 80%
Population Fragmented Nuclei (%) [9]: 21%
Population Healthy Nuclei (%) [9]: 65%
Population Hoechst High Intensity Objects (%) [9]: 2%
Population Membrane Permeable-Phenotype (%) [9]: 10%
Population Mitochondria Different-Phenotype (%) [9]: 5%
Population Mitotic Cells (%) [9]: 20%
Population Normal (%) [9]: 97%
Population Pyknosed Nuclei (%) [9]: 13%
Population Tubulin-Different-Phenotype (%) [9]: 3%
Total Cell Count [9]: 369
Population Apoptotic (%) [10]: 93%
Population Fragmented Nuclei (%) [10]: 17%
Population Healthy Nuclei (%) [10]: 73%
Population Hoechst High Intensity Objects (%) [10]: 3%
Population Membrane Permeable-Phenotype (%) [10]: 6%
Population Mitochondria Different-Phenotype (%) [10]: 4%
Population Mitotic Cells (%) [10]: 6%
Population Normal (%) [10]: 96%
Population Pyknosed Nuclei (%) [10]: 8%
Population Tubulin-Different-Phenotype (%) [10]: 2%
Total Cell Count [10]: 203
Population Apoptotic (%) [11]: 73%
Population Fragmented Nuclei (%) [11]: 21%
Population Healthy Nuclei (%) [11]: 47%
Population Hoechst High Intensity Objects (%) [11]: 3%
Population Membrane Permeable-Phenotype (%) [11]: 43%
Population Mitochondria Different-Phenotype (%) [11]: 26%
Population Mitotic Cells (%) [11]: 26%
Population Normal (%) [11]: 96%
Population Pyknosed Nuclei (%) [11]: 30%
Population Tubulin-Different-Phenotype (%) [11]: 31%
Total Cell Count [11]: 265
Population Apoptotic (%) [12]: 92%
Population Fragmented Nuclei (%) [12]: 26%
Population Healthy Nuclei (%) [12]: 49%
Population Hoechst High Intensity Objects (%) [12]: 8%
Population Mitochondria Different-Phenotype (%) [12]: 36%
Population Mitotic Cells (%) [12]: 7%
Population Normal (%) [12]: 91%
Population Pyknosed Nuclei (%) [12]: 24%
Population Tubulin-Different-Phenotype (%) [12]: 42%
Total Cell Count [12]: 126
